Data set [1] can be described thus: Neuroprotective activity in oligomeric amyloid beta peptide-induced human MC65 cells assessed as cell viability by MTT assay. Type of data set: functional, cell-based. An outline of the steps:
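Protection against Aβ oligomer-induced toxicity in MC65 cells, reported as EC50 (median effective concentration).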

Data set [2] can be described thus: Cytotoxicity against human MC65 cells by MTT assay. Type of data set: cell-based. The following applies: read-out: TC50 (the source's name). A digest of the protocol:
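MC65 cells kept with tetracycline in the medium to suppress C99 production, so the cells survive and compound toxicity alone is measured. Reported as TC50 (median toxic concentration).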
(In general: Tetrazolium dyes change colour on reduction, which living cells bring about.)

Data set [3] can be described thus: Drug uptake in CD1 mouse brain at 5 mg/kg, po daily for 75 days. Type of data set: ADME, organism-based. The following applies: read-out: Drug uptake. Set-up: dose 5 mg/kg, route oral. An outline of the steps:
(§1)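 CD1 mice received 5 mg/Kg by oral gavage once daily for 75 days (four treated, two untreated). Compound in tissues and plasma was quantified by a previously reported procedure and expressed in µM as mean ± standard deviation (n = 4).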

Data set [4] relates to Mus musculus. Description: Toxicity in CD1 mouse assessed as effect on locomotion at 5 mg/kg, po daily for 75 days by Versamax chamber test. The following applies: in vivo, 1800 h. Set-up: dose 5 mg/kg, route oral. Type of data set: organism-based. A digest of the protocol:
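After 75 days of daily 5 mg/Kg oral gavage, control and treated mice were acclimatized for 15 min in a Versamax chamber, then their movements were monitored. Measures were clockwise and counter-clockwise activity, total distance, rest time, and vertical and horizontal activity, compared against control.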

The next data set concerns Lung. Nature of the data set: Drug uptake in CD1 mouse lung at 5 mg/kg, po daily for 75 days. The class given is ADME, organism-based. Set-up: dose 5 mg/kg, route oral. The following applies: in vivo, 1800 h. An outline of the steps:
as §1

Data set [5] is described as follows: Drug uptake in CD1 mouse kidney at 5 mg/kg, po daily for 75 days. The class given is ADME, organism-based. Set-up: dose 5 mg/kg, route oral. The following applies: read-out: Drug uptake. An outline of the steps:
as §1

Data set [6] can be described thus: Drug uptake in CD1 mouse plasma at 5 mg/kg, po daily for 75 days. Set-up: dose 5 mg/kg, route oral. Type of data set: ADME, organism-based. An outline of the steps: as §1
Data set [7] concerns Mus musculus. Description: Toxicity in CD1 mouse assessed as effect on aspartate aminotransferase activity at 5 mg/kg, po daily for 75 days. The class given is organism-based. The following applies: in vivo, 1800 h. Set-up: dose 5 mg/kg, route oral. A digest of the protocol: (§2)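 After 75 days of daily oral gavage at 5 mg/kg, mice were sacrificed and blood was drawn from the heart into a heparinized syringe. Plasma was separated at once by centrifugation at 10,000 x g for 5 min. ALT and AST activities were measured with a commercial kit and compared between control and treated mice.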

The nature of data set [8]: Drug uptake in CD1 mouse liver at 5 mg/kg, po daily for 75 days. Set-up: dose 5 mg/kg, route oral. The following applies: read-out: Drug uptake. The class given is ADME, organism-based. An outline of the steps:
as §1

Data set [9] in a line: Drug uptake in CD1 mouse pancreas at 5 mg/kg, po daily for 75 days. The following applies: read-out: Drug uptake. The class given is ADME, organism-based. Set-up: dose 5 mg/kg, route oral. A digest of the protocol: as §1
Data set [10] relates to Mus musculus. Description: Toxicity in CD1 mouse assessed as effect on alanine transaminase activity at 5 mg/kg, po daily for 75 days. Set-up: dose 5 mg/kg, route oral. Type of data set: organism-based. The following applies: in vivo, 1800 h. An outline of the steps:
as §2

Take `COc1cc(NCc2cc3ccccc3o2)c2nccc(C)c2c1Oc1cccc(C(F)(F)F)c1`: in data set [1], the EC50 (commonly the concentration at which the effect is half-maximal) is 460 nM. Moreover, the CC50 in data set [2] was greater than 50000 nM.

As for `COc1cc(NCCCN)c2nccc(C)c2c1`, the half-maximal effective concentration (EC50) in [1] was determined as 17600 nM. Further, the CC50 in data set [2] was greater than 50000 nM.

In the case of `COc1cc(NCCC(N)=O)c2nccc(C)c2c1Oc1cccc(C(F)(F)F)c1`, the EC50 in [1] was 500 nM. The CC50 in data set [2] was greater than 50000 nM.

Turning to `COc1cc(NCc2ccc(-c3ccccc3)s2)c2nccc(C)c2c1Oc1cccc(C(F)(F)F)c1`, the EC50 in data set [1] stood at 390 nM. Further, in data set [2], the CC50 came to 14500 nM.

Regarding `Cc1ccnc2c(NCc3ccc(O)cc3)cc(O)c(Oc3cccc(C(F)(F)F)c3)c12`, in [2], the CC50 is 3310 nM.

As to `COc1cc(NCc2ccc(O)cc2)c2nccc(C)c2c1Oc1ccccc1`, in data set [1], the EC50 is 530 nM. The CC50 in [2] amounted to 4010 nM.

On to `COc1cc(NCCCN)c2nccc(C)c2c1Oc1ccccc1`, for which the EC50 in [1] was 420 nM. In addition, the CC50 in data set [2] was 8160 nM.

On to `COc1cc(NCc2ccc(O)cc2)c2nccc(C)c2c1Oc1cccc(C(F)(F)F)c1`, for which the concentration at 1800 h in data set [3] was 24.4 µM; in data set [5], 16.1 µM; in data set [6], 4.5 µM; in [8] it was 7.1 µM; in [9], 26.5 µM. Moreover, the Activity result with Mus musculus [4], in the data set with Mus musculus [7] and in the data set with Mus musculus [10] was “Non-toxic” throughout. Further, in the data set with Lung, the Drug uptake result was “NotTraceable”. Moreover, the EC50 in [1] stood at 120 nM. In addition, in [2], the CC50 was found to be 1380 nM.

As to `COc1cc(NCc2ccc(O)cc2)c2nccc(C)c2c1Oc1cccc(F)c1`, the EC50 in data set [1] was found to be 700 nM. The CC50 in [2] amounted to 2600 nM.

In the case of `COc1cc(CNc2cc(OC)c(Oc3cccc(C(F)(F)F)c3)c3c(C)ccnc23)cc(OC)c1O`, the EC50 in data set [1] came out at 480 nM. In addition, the CC50 in [2] amounted to 2910 nM.

On to `COc1cc(NCCCN)c2nccc(C)c2c1Oc1cccc(C(F)(F)F)c1`, for which, in data set [1], the EC50 came out at 150 nM. Besides, in data set [2], the CC50 worked out at 2100 nM.

In the case of `COc1cc(NCc2nccs2)c2nccc(C)c2c1Oc1cccc(C(F)(F)F)c1`, the EC50 in data set [1] is 2390 nM. The CC50 in data set [2] is 20300 nM.

As for `COc1cc(NCc2cccc3cccnc23)c2nccc(C)c2c1Oc1cccc(C(F)(F)F)c1`, the EC50 in data set [1] turned out to be 190 nM. Also, the CC50 in data set [2] was greater than 50000 nM.

Regarding `COc1cc(NCCCN)c2nccc(C)c2c1Oc1cccc(F)c1`, the EC50 in data set [1] stood at 600 nM. Also, in data set [2], the CC50 was 7280 nM.

Take `COc1cc(NCc2ccc(O)cc2)c2nccc(C)c2c1`: the EC50 in data set [1] came out at 2620 nM. The CC50 in data set [2] turned out to be 20500 nM.

Consider `COc1cc(NC(=O)c2ccco2)c2nccc(C)c2c1Oc1cccc(C(F)(F)F)c1`, for which, in [1], the EC50 worked out at 3470 nM. Also, the CC50 in [2] is greater than 50000 nM.
